ChEMBL document CHEMBL4513216, “Probing the Open Global Health Chemical Diversity Library for Multistage-Active Starting Points for Next-Generation Antimalarials” (ACS Infect Dis, 2020)

Experiment: Toxicity liver stage against HepG2, at 10uM
Assay type: cell-based
Parameters: test concentration 10 uM, cell line HepG2-A16-CD81EGFP
Conditions: human, HepG2-A16-CD81EGFP cells; read-out: INHIBITION
Method in brief: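 Uninfected HepG2-A16-CD81EGFP cells, 3 × 10^3 per well, 1536-well, plated on prespotted compound at 10 μM final, parasite-free screening media added to match infected plates; puromycin 10 μM positive, DMSO 0.5% negative; run in parallel with 48 h PbLuc assay at 37 °C, 5% CO2; viability by CellTiter-Glo luminescence, normalized to controls.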

Compound | cytotoxicity at 10 µM [%]
CCOC[C@]12COC[C@H]1CN(Cc1cccc(OC)c1)C2 | -75.9
c1cnc(-c2nc(CN3CCCN(Cc4cccs4)CC3)cs2)nc1 | -7.66
Cc1cccn2cc(CC(=O)N3CCCC(n4cncn4)C3)nc12 (stereo not drawn) | -7.31
O=C(NC1CCC1)C1=NOC2(CCN(Cc3ccco3)C2)C1 (stereo not drawn) | -80.6
CN(Cc1cnn(C)c1)C(=O)c1cc2ccccc2c(=O)[nH]1 | -5.64
Cc1ccc(C(=O)N2C[C@H]3CNC[C@H]3C2)cn1 | -1.16
CC(C)OCCCNC(=O)CN1C=Nc2ccccc2S1(=O)=O | -5.44
NC(=O)C1CCN(Cn2nc(-c3ccc(F)cc3)oc2=O)CC1 | -19.6
COCCn1ccc(NC(=O)Nc2ccccn2)n1 | 3.18
Cc1cc(C)nc(N2CCC(CNC(=O)c3cnccn3)CC2)n1 | -26.1
O=C1[C@H]2CCCC[C@H]2C(=O)N1c1cnn(Cc2cccc(F)c2)c1 | -5.24
CCN1CCc2[nH]cnc2C12CCN(c1ccc(Cl)c(C(=O)O)n1)CC2 | 2.74
O=C(NCCNc1ccc(C(F)(F)F)cn1)c1ccc(Br)cc1F | 7.15
Cc1cncc(CN2CC[C@@](O)(CNC(=O)c3c[nH]cn3)[C@H](O)C2)c1 | -1.68
CC(NC(=O)c1cccc[n+]1[O-])c1ccc2c(c1)CCC(=O)N2 (stereo not drawn) | 45.2
CS(=O)(=O)N1CCN(C(=O)c2ccco2)[C@H]2CS(=O)(=O)C[C@H]21 | -6.69
Cc1cn(-c2ccccc2)nc1NS(=O)(=O)c1ccc(C(=O)O)cc1 | -5.51
Cc1ncsc1CN1CCn2nc(CCC(=O)N3CCCC3)cc2C1 | -22.2
c1coc(-c2[nH]c3ncccc3c2CN2CCCOCC2)c1 | -5.44
CCC(CC)NC(=O)c1ccc2nnc(C3CCN(C(C)=O)C3)n2c1 (stereo not drawn) | -2.19
CN(Cc1cn2c(n1)CN(C(=O)N(C)C)CC2)Cc1ccco1 | 4.44
O=C(C1CCCCC1)N1C[C@H]2CNC[C@H]2C1 | -11.9

Compound | cytotoxicity at 10 µM [%]
O=C(O)c1cncc(Cc2cccc(F)c2)c1 | 5.31
CNC(=O)Nc1cc(-c2ccccc2C)nn1CCO | 7
COc1cccc(OC)c1CN1CC(=O)N(c2ccc(C)cc2)CC1C (stereo not drawn) | 1.64
CN(C)Cc1noc2c1CN(C(=O)c1ccncc1)CC2 | -1.28
CN(Cc1ncc[nH]1)S(=O)(=O)c1cccc(C(=O)N2CCOCC2)c1 | -9.5
CCCOc1ccc2c(c1)OCC(C(=O)NC(C)Cn1ccnc1)=C2 (stereo not drawn) | -4.03
CC(NC(=O)N1CCCN(Cc2cccs2)CC1)c1cccnc1 (stereo not drawn) | -8.83
CCc1cnc(N2CCN(Cc3ccon3)CC2)s1 | 1.16
CN(CCO)C(=O)Nc1ccn(-c2cccc(C(F)(F)F)c2)n1 | 4.16
COc1cc(C)c2c(c1C)C[C@@H](C(C)C(=O)O)CC2 (stereo partly drawn) | 4.98
COC(=O)C1CN(CC(=O)Nc2ccccc2Cl)c2ccccc21 (stereo not drawn) | 14.3
Cn1ccc(CN2CCCN(c3nccs3)CC2)cc1=O | 0.0833
CCOC1CCN(CC(=O)Nc2oc(C)c3c(C)n[nH]c(=O)c23)CC1 | -14.4
COCC(C)NC(=O)CSc1ccc(F)c(Cl)c1 (stereo not drawn) | -48
Cc1cc(N2CCCN(C(=O)Cc3cccnc3)CC2)ccn1 | 2.5
CC(C)Nc1ncnc2c1CCN(Cc1ccoc1)CC2 | 5.65
Brc1ccc(NCCCOC2CCOCC2)nc1 | 1.52
CC(C)(C)CN1CCC(c2nccnc2Nc2cnccn2)CC1 | -4.98
Cc1cccc(S(=O)(=O)N2C[C@@H]3C[C@H](C(=O)NC4CCC4)[C@H](C2)O3)c1 | -1.74
O=C(Nc1cnc2n1CCCC2)C1CCNCC1 | 4.25
COc1ccc(CN(C)C(=O)NCc2c(C)cc(C)nc2OC)cc1 | -7.11
COc1ccc(C)cc1CNC(=O)C1=NN(c2ccccc2)C(=O)CN1 | 12.8

Compound | cytotoxicity at 10 µM [%]
Cn1cncc1-c1nnc([C@H]2CCN(C3CCOCC3)C2)o1 | -3.46
COC(=O)CN1CCCN(C(=O)CCOc2cccc(C)c2C)CC1 | -1.73
CCCc1nnc2sc(-c3cc(C(C)C)n[nH]3)nn12 | 17.7
CC(COCC(F)(F)F)NC(=O)c1ccc(-c2ccco2)[nH]c1=O (stereo not drawn) | -20.1
O=C(CC1CCN(c2ncnc3cccc(F)c23)CC1)N1CCCC1 | 7.28
Cc1noc(C)c1CN1CC2(CCN(C(=O)c3ccoc3C)C2)CC1=O (stereo not drawn) | 7.78
OCCn1nccc1C1CCN(CCOc2ccccc2Cl)CC1 | -5.04
CN1CCNC(=O)C12CCN(C(=O)c1ccc3[nH]c(=O)[nH]c3c1)CC2 | 0.5
O=C1CO[C@@H]2CN(S(=O)(=O)c3ccccc3F)C[C@H]2N1 | 0.0416
Cc1ccc(C(=O)Nc2ccc(N(C)C)nc2)n1C | -9.38
C[C@@H]1C[C@H](C(F)(F)F)n2nc(C3CCN(S(=O)(=O)N(C)C)CC3)cc2N1 | -17.9
COCCn1ccc(NC(=O)Nc2ccccc2)n1 | -0.0425
CN(C)C[C@@H]1OC[C@H]2CN(Cc3ccoc3)CC[C@H]21 | -131
Cc1cnc(-c2nc(NC3CCCC3)ncc2-c2onc(C)c2C)cn1 | -32.5
CN(C)c1cc(C(=O)Nc2cccnc2N2CCSCC2)ccn1 | -2.9
COc1ccc(OC)c(C(C)Nc2nc3c(C)nn(C)c3c(=O)n2C)c1 (stereo not drawn) | -15
CNC(=O)C(C)(C)N1CCC[C@H]1C(=O)NCC1CC1 | 2.05
CCc1nc(CC(=O)N2CCCC2Cn2cccn2)cs1 (stereo not drawn) | -2.6
O=C(Cc1ccccc1Br)NCC(=O)Nc1cn[nH]c1 | 7.44
Cc1c[nH]nc1C1CCCN(c2cnccn2)C1 (stereo not drawn) | 8.75
CNc1cc(N2CCC(O)(CNC(=O)c3ccc(C)nc3)C2)ncn1 (stereo not drawn) | -25.3
O=C(c1ccc[nH]1)N1CCn2cc(Cn3cncn3)nc2C1 | -2.65

Compound | cytotoxicity at 10 µM [%]
COc1cc(Cl)c(NC(=O)NCCn2cccc2)cc1OC | -0.473
NC(=O)CCCNC(=O)CCc1cc(Br)cs1 | 4.11
Cc1cnc(CN2CCN(C(C)c3nc(C(C)C)no3)CC2)cn1 (stereo not drawn) | 9.74
CNC(=O)C1CCCN(C(=O)c2ccccc2-n2cc(CN)cn2)C1 (stereo not drawn) | -2.3
COc1ccc(CCN2CCOC(Cn3nc(C)nc3C)C2)cc1 (stereo not drawn) | 2.29
Cc1ccc(-c2ccnc(NCC3(N(C)C)CCOCC3)n2)c(C)n1 | 13.1
Cc1cc(C)n(CC2CN(c3nnc(C)c(C)c3C#N)CCO2)n1 (stereo not drawn) | -18.2
O=C(NCc1cccs1)[C@H]1CC[C@@H]2[C@@H](CCN2Cc2ccoc2)O1 | -0.317
CN(C)S(=O)(=O)Nc1ccc(-n2nncc2C(F)(F)F)cc1 | -2.64
Cc1cc(C)nc(N2CC=C[C@@H]2C(=O)NCc2ccc3c(c2)OCO3)n1 | -8.49
C[C@@H]1CN(S(=O)(=O)N2CCOCC2)C[C@@]1(O)C1CC1 | 5.91
O=C([C@@H]1C[C@@H]2CCN(CCc3ccccc3)C[C@H]2O1)N1CCCC1 | 0.307
CCc1ccc(CN(C)Cc2nc(COc3ccccc3)no2)nc1 | 6.58
CN(C)C(=O)[C@@H]1C[C@@H]2CCN(Cc3nccs3)C[C@@H]2O1 | 2.67
Cc1cc(NC(=O)C(C)Nc2cccc(COCc3ccco3)c2)on1 (stereo not drawn) | -2.41
FC(F)(F)COc1cccc(-c2nc3c([nH]2)CCNC3)c1 | 4.5
Cc1c(Cl)cccc1NCc1nc2n(n1)CCCCC2 | 10.6
C=C(C)COc1cccc(C(=O)N(C)Cc2cc(CC)no2)c1 | -3.42
Cc1cccc(C(C(=O)NCc2csc(-c3ncccn3)n2)N(C)C)c1 (stereo not drawn) | 2.14
CN(C(=O)c1ccc(Cl)cn1)c1ccccc1S(C)(=O)=O | -7.17
CCC[C@H]1CN(CCS(C)(=O)=O)C[C@@H]1NC(=O)c1ccccn1 | 1.13
O=C(c1cocn1)N1C[C@@H]2COC[C@]2(COc2cccnc2)C1 | -107

Compound | cytotoxicity at 10 µM [%]
O=C(CCN1CCCCO1)N1CCC(CO)(CCc2ccccc2)CC1 | 9.71
O=S(=O)(C1CC1)N1CCC2(CCN(Cc3nccs3)CC2)CC1 | 7.67
CN1CCC/C1=N\S(=O)(=O)c1ccc(NC(=O)c2ccc(Cl)s2)cc1 | 1.55
COc1ccc(S(=O)(=O)N2CCn3cnc(COCC4CC4)c3C2)cc1 | -0.262
O=C(NCC(=O)N1CCc2ccccc2C1)c1cnccn1 | -4.81
C=c1cc(C)oc1=C1NC(c2c(C)ncc3c2CCNC3)=NO1 | -0.132
CCn1nc(C)c(NC(=O)CN(C)C(C)c2ccon2)c1C (stereo not drawn) | -147
Cc1ccc(-c2nc(CN3CCc4cnc(C)nc4C3)no2)cc1 | -5.12
CCS(=O)(=O)N1CCC2(CC1)CC(CC(=O)NC1CC1)c1ccccc12 (stereo not drawn) | -1.72
O=C(CN1CCCc2sccc2C1=O)NC1CCc2nccn2C1 (stereo not drawn) | 16.1
CCNc1ncc(C(=O)NC(c2ccccc2)c2ccco2)cn1 (stereo not drawn) | 5.94
O=C(O)c1ccccc1-n1cnc(CN2CCc3ccccc3C2)c1 | 13.6
CCCc1nc(C(C)(C)NC(=O)C2CC(=O)N(CC)C2)no1 (stereo not drawn) | 3.51
O=C(NCCSC1CCCC1)c1cc(C2CC2)on1 | 0.459
CC(C)C1Nc2ccccc2C(=O)N1CC(=O)Nc1nc2c(s1)CCC2 (stereo not drawn) | 2.31
Cc1ccc(CN2Cc3ccnn3CC(COCc3cccnc3)C2)o1 (stereo not drawn) | -143
CC(=O)c1c(C)nn(S(=O)(=O)c2ccc(F)cc2)c1C | 3.25
C[S+]([O-])c1ccc(NC(=O)Cc2cccnc2)cc1F (stereo not drawn) | -4.26
Cc1cccc(CN2CCCC(c3nccs3)C2)n1 (stereo not drawn) | 8.38
O=C(CCn1cncn1)N1C[C@@H]2CC[C@H]1CN(Cc1cccnc1)C2 | 7.39
